Reference: ChEMBL document CHEMBL4219255, “Targeting Transient Receptor Potential Vanilloid 1 (TRPV1) Channel Softly: The Discovery of Passerini Adducts as a Topical Treatment for Inflammatory Skin Disorders” (J Med Chem, 2018)
Activity calls are given as the source filed them. No cut-off for these calls is given here.

Columns and labels:
[1] = biological target: Transient receptor potential cation channel subfamily V member 1 (Rattus norvegicus) (UniProt O35433); experiment: Modulatory activity against TRPV1 in Wistar rat neonatal dorsal root ganglia assessed as reduction in capsaicin-evoked action potential by measuring mean spike frequency ratio (P2/P1) at 10 uM by microelectrode array analysis (reference value: 0.87 +/- 0.04)
Sequence of Transient receptor potential cation channel subfamily V member 1 (Rattus norvegicus) (O35433 whole entry): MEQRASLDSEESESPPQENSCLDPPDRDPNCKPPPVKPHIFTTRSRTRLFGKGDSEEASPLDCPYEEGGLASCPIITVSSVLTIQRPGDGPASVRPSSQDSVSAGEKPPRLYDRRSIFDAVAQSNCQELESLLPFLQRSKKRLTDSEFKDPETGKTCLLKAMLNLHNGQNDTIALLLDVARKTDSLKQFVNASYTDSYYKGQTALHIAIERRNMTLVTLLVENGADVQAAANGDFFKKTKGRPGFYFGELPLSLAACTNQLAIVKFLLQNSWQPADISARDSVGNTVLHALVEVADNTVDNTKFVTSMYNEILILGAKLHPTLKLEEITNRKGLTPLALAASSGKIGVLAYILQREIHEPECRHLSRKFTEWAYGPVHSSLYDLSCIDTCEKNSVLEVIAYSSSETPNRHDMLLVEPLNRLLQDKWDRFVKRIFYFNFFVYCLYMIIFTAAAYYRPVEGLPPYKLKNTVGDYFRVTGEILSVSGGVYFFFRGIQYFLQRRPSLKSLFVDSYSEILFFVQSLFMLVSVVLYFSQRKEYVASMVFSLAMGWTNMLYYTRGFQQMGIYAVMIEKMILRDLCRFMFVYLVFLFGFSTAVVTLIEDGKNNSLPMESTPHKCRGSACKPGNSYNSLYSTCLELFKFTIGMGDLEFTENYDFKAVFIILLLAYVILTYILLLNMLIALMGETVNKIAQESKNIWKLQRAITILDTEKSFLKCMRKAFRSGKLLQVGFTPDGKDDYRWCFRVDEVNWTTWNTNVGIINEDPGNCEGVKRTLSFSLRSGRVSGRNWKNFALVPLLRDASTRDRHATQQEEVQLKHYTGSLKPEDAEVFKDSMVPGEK
Outline: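 Capsaicin-evoked action potential firing recorded with test agent at 10 µM. Response expressed as the P2/P1 mean spike frequency ratio.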

Mus musculus [2] = experiment: Antipruritic activity in C57BL/6 mouse histaminergic pruritus model assessed as reduction in licking behavior at 100 ug administered as intraplantar injection pretreated for 30 mins followed by histamine addition measured 10 to 20 mins post histamine instillation; format: functional, organism-based
Mus musculus [3] = experiment: Effect on thermal nociception of the contralateral paw in CFA-induced thermal hyperalgesia C57BL/6 mouse model at 10 to 100 ug administered as intraplantar injection treated at 24 hrs post CFA injection measure up to 120 mins; format: ADME, organism-based; details: in vivo, other
Mus musculus [4] = experiment: (§1) Analgesic activity in CFA-induced thermal hyperalgesia C57BL/6 mouse model assessed as reduction in latency time required to elicit paw withdrawal in response to radiant heat applied to the plantar surface of a hind paw at 10 to 100 ug administered as intraplantar injection treated at 24 hrs post CFA injection measured at 30 mins post dose; format: functional, organism-based
[5] = Drug metabolism in human liver cytosol assessed as sulfate conjugate formation at 50 uM in presence of UDPGA after 60 mins by LC-ESI-MS analysis; format: ADME, subcellular; details: 1 h
Liver carboxylesterase 1 = biological target: T1, Liver carboxylesterase 1 (Homo sapiens, UniProt P23141); experiment: Drug metabolism assessed as recombinant human CE1-mediated compound hydrolysis by measuring rate constant at 50 uM up to 30 mins by LC-UV analysis; format: ADME; details: 0.5 h
T1 sequence (P23141 whole entry): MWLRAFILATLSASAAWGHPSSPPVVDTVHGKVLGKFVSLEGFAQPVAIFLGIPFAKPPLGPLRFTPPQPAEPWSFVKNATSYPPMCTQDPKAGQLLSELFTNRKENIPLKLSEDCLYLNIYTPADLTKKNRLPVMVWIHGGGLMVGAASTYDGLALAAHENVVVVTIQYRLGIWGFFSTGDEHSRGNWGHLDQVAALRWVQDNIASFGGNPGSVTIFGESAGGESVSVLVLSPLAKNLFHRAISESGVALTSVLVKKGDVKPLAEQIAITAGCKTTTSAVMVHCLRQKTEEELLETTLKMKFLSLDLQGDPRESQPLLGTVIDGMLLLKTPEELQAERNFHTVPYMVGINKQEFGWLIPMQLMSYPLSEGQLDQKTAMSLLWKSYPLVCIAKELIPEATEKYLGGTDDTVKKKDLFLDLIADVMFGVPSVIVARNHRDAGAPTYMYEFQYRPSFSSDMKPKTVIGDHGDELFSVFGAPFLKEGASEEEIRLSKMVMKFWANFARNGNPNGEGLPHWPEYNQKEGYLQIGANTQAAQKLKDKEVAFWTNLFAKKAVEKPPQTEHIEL
Outline: (§2)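 Recombinant human carboxylesterase isoforms 1 and 2 were each incubated with the test ester. Hydrolysis was followed by HPLC-UV, tracking the disappearance of the substrate over incubation time relative to the initial amount. Chromatograms were also checked for peaks of the expected hydrolysis metabolites.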

Mus musculus [6] = experiment: as §1, with “60” for “30”; format: functional, organism-based
[7] = biological target: Transient receptor potential cation channel subfamily V member 1 (Homo sapiens, UniProt Q8NER1); experiment: Antagonist activity at TRPV1 (unknown origin) expressed in human SH-SY5Y cells assessed as inhibition of capsaicin-induced calcium influx at 1 uM after 25 mins by Fluo-4 NW dye-based fluorescence assay relative to capsaicin; format: cell-based
Sequence of Transient receptor potential cation channel subfamily V member 1 (Q8NER1 whole entry): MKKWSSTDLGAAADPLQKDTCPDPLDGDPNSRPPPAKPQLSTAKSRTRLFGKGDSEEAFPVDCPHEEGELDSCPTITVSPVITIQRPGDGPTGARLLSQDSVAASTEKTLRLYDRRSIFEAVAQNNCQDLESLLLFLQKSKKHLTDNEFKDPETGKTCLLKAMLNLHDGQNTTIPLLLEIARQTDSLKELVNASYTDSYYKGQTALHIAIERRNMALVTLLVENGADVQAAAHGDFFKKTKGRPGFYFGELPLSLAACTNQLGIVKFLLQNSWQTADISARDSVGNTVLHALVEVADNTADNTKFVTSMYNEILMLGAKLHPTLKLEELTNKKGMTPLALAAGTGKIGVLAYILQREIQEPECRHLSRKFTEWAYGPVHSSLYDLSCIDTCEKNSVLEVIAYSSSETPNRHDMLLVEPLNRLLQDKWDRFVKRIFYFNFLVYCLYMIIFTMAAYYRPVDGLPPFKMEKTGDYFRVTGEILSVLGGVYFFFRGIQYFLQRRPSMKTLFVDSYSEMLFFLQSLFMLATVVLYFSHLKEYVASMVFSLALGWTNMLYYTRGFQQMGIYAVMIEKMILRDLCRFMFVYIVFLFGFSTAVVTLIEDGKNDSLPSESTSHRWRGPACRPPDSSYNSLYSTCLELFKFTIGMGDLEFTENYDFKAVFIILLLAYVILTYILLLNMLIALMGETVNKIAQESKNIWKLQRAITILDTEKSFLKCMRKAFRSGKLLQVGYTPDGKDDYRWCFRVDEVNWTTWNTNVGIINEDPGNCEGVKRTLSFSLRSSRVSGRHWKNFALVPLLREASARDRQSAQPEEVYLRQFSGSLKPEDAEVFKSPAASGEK

[8] = Drug metabolism in human keratinocytes assessed as residual substrate levels at 50 uM up to 120 mins by HPLC-UV analysis; format: ADME, cell-based, Keratinocyte; details: read-out: Stability
Cocaine esterase = biological target: T2, Cocaine esterase (Homo sapiens, UniProt O00748); experiment: Drug metabolism assessed as recombinant human CE2-mediated compound hydrolysis by measuring rate constant at 50 uM up to 30 mins by LC-UV analysis; format: ADME; details: 0.5 h; outline: as §2
T2 sequence (O00748 whole entry): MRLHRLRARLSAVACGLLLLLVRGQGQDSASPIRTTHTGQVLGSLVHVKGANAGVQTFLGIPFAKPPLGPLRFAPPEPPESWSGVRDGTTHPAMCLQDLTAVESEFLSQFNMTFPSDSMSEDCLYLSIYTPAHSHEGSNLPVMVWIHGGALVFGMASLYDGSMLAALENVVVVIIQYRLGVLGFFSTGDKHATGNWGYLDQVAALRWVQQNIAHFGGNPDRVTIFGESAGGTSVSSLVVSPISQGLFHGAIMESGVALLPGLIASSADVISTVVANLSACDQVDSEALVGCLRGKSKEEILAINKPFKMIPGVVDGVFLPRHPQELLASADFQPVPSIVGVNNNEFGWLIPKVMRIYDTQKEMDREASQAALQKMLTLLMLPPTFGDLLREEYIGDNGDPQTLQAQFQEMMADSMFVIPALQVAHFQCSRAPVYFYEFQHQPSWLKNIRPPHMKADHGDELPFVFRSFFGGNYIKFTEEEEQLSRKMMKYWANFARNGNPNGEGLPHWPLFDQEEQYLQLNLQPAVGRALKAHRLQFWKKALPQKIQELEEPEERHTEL

Mus musculus [9] = experiment: as §1, with “paw” for “paw at 10 to 100 ug”, “measured every” for “measured at”, “30 mins up to 120” for “30”; format: functional, organism-based

Structure (SMILES): CCCCCCCCCCCC(=O)OCC(=O)NCc1cc(OC)c(O)cc1I
- Ratio [1]: 0.53
- Activity (Mus musculus [2]): Active
- Activity (Mus musculus [3]): Non-Toxic
- Activity (Mus musculus [4]): Active
- Drug metabolism [5]: Metabolite_Notdetected
- K (Liver carboxylesterase 1): 0.0255 min⁻¹
- Activity (Mus musculus [6]): Active
- inhibition [7]: 59.8%
- remaining at 2 h, 50 µM [8]: 22.6%
- K (Cocaine esterase): 0.0555 min⁻¹
- Activity (Mus musculus [9]): Dose-dependent effect
